Assay results reported in ChEMBL document CHEMBL4385612, “Novel 15-Lipoxygenase-1 Inhibitor Protects Macrophages from Lipopolysaccharide-Induced Cytotoxicity” (J Med Chem, 2019).
pIC50: −log10 of the molar value. Values belong to the compound of their own block, whether it stands above or below them. Activity calls are given as the source filed them. The rule behind the calls is not given here.

Experiments:
[1] = tested on: RAW264.7; experiment: Inhibition of LPS/IFNgamma-stimulated lipid peroxidation in mouse RAW264.7 cells at 5 uM after 24 hrs by BODIPY 581/591 C11-staining based FACS assay; assay type: functional, cell-based
Procedure, shortened: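 RAW 264.7 cells, 10 × 10^6 per well, incubated overnight. Then LPS/IFNγ (10 ng/mL each) for 24 h with or without inhibitor at 5 μM. Unstimulated cells served as control. Stained with BODIPY 581/591 C11 for 30 min at 37 °C. Red-to-green fluorescence shift measured by flow cytometry, 488 nm excitation. n = 3, mean ± SEM.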

[2] = target: T1, Polyunsaturated fatty acid lipoxygenase ALOX15 (Homo sapiens, UniProt P16050); experiment: Inhibition of human recombinant N-terminal His6-tagged 15-LOX1 expressed in Escherichia coli BL21(DE3) using linoleic acid as substrate preincubated for 10 mins followed by substrate addition by UV absorption analysis
T1 sequence (P16050 whole entry): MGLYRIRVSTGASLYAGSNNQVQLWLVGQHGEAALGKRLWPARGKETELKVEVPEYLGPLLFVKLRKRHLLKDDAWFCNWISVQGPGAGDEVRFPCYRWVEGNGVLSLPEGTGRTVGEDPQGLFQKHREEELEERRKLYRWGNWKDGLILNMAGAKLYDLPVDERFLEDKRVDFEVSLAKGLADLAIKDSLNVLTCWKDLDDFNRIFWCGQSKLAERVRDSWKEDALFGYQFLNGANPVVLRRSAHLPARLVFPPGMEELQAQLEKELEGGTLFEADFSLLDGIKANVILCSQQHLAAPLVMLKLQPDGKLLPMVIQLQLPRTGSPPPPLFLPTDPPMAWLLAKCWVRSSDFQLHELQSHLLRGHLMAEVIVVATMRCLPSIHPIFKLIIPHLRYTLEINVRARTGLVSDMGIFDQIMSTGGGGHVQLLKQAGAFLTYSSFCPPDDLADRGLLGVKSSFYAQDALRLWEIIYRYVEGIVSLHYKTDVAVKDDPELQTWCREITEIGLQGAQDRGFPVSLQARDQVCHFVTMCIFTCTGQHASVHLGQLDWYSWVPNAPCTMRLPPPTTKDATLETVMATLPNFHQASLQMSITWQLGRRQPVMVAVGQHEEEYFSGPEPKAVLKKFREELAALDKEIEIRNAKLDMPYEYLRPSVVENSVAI

[3] = tested on: RAW264.7; experiment: Protection against LPS-induced cell death in mouse RAW264.7 cells assessed as increase in cell viability at 5 uM measured after 48 hrs by MTS assay relative to control; assay type: functional
Procedure, shortened: (§1)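 RAW 264.7 cells seeded at 5000 per well. Given 100 μg/mL LPS together with compound (0.2, 1, 5 μM) for 48 h. Viability measured by MTS: reagent for 2 h at 37 °C, absorbance at 490 nm. Compared with LPS-only control. n = 3–13, mean ± SEM.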

[4] = Stability in pH 7.4 2-betamercaptoethanol at 25 to 50 uM by UV-spectra analysis; assay type: physicochemical; conditions: buffer, pH 7.4, 50 µM
Procedure, shortened: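 UV spectrum of compound recorded during incubation with 2-mercaptoethanol at pH 7.4, to follow thiol conjugate addition to the α,β-unsaturated amide.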

[5] = tested on: RAW264.7; experiment: Protection against LPS-induced cell death in mouse RAW264.7 cells assessed as increase in cell viability measured after 48 hrs by MTS assay; assay type: functional, cell-based; procedure, shortened: as §1
[6] = target: T2, Polyunsaturated fatty acid lipoxygenase ALOX15 (Mus musculus) (UniProt P39654); experiment: Inhibition of 15-LOX1 in LPS/IFNgamma-stimulated mouse RAW264.7 cells assessed as reduction in nitric oxide production preincubated for 20 hrs followed by LPS/IFNgamma stimulation and measured after 4 hrs by colorimetric method; assay type: cell-based
T2 sequence (whole entry): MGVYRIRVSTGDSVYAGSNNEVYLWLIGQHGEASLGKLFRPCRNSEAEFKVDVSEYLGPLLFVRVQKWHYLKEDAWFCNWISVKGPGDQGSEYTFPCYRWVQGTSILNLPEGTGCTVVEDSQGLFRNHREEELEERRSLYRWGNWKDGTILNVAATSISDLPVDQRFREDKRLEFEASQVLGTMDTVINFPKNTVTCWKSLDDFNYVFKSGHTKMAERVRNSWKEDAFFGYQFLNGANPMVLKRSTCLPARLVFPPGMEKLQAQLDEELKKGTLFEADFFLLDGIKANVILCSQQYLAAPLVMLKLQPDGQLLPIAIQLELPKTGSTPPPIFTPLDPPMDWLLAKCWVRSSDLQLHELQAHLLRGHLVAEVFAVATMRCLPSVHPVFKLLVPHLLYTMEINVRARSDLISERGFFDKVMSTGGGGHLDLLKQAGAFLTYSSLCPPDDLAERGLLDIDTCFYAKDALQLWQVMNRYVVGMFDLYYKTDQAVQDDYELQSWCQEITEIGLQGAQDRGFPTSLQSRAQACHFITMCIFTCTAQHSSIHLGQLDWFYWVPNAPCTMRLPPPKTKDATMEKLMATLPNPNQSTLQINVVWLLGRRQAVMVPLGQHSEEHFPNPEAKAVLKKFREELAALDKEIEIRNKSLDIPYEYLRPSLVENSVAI
Procedure, shortened: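 RAW 264.7 cells stimulated with LPS and IFNγ (10 ng/mL each). Figure legend: compound added at 0.2, 1 and 5 μM for 20 h, then LPS/IFNγ for a further 4 h. Methods describe 2 × 10^6 cells per well and a 24 h incubation at 5 μM. Total nitrate/nitrite measured with a colorimetric kit. Stimulated control set to 100%. n = 3, mean ± SEM.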

[7] = target: T2, Polyunsaturated fatty acid lipoxygenase ALOX15 (Mus musculus); experiment: Inhibition of 15LOX1 in LPS/IFNgamma-stimulated mouse RAW264.7 cells assessed as down regulation of iNOS gene expression at 5 uM preincubated for 20 hrs followed by LPS/IFNgamma stimulation and measured after 4 hrs by RT-PCR analysis relative to control; assay type: cell-based
Procedure, shortened: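 RAW 264.7 cells pretreated with compound (0.2, 1, 5 μM) for 20 h, then stimulated with LPS/IFNγ (10 ng/mL each) for 4 h in its presence. Total RNA isolated and integrity checked by 28S/18S ratio. RNA reverse-transcribed, and 10 ng cDNA used per real-time PCR. iNOS expression calculated by 2^–ΔΔCt and normalised to the stimulated positive control. n = 3–4, mean ± SEM.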

[8] = target: T2, Polyunsaturated fatty acid lipoxygenase ALOX15 (Mus musculus); experiment: Inhibition of 15LOX1 in mouse RAW blue cells assessed as suppression of LPS/IFNgamma-stimulated NFkappaB activation by measuring reduction in SEAP release at 0.2 to 5 uM preincubated for 20 hrs followed by LPS/IFNgamma-stimulation and measured after 4 hrs by quanti blue reagent-based reporter gene assay; assay type: cell-based
Procedure, shortened: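 RAW-Blue cells (RAW 264.7 carrying an NF-κB–SEAP reporter, kept with 200 μg/mL Zeocin) seeded at 10 × 10^4 per well the day before. Pretreated with compound (0.2, 1, 5 μM) for 20 h, then LPS and IFNγ (10 ng/mL each) added for 4 h. Secreted SEAP read with QuantiBlue after 2 h at 37 °C, absorbance 635–655 nm. n = 8–16, mean ± SEM.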

[9] = target: T2, Polyunsaturated fatty acid lipoxygenase ALOX15 (Mus musculus); experiment: Inhibition of N144 probe binding to 15-LOX in mouse RAW264.7 cells measured after 2 mins by HRP-coupled Western blot analysis; assay type: cell-based
Procedure, shortened: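 Lysates of inhibitor-treated and untreated RAW 264.7 cells exposed to covalent alkene probe N144 for 2 min. Probe then biotinylated by oxidative Heck reaction with a biotinylated phenylboronic acid and detected on blots with streptavidin–HRP. Blots also probed for 15-LOX-1 and β-actin. Band intensities normalised to β-actin. n = 3 independent experiments, mean ± SEM.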

Compound: c1ccc2c(c1)SCc1c-2[nH]c2ccccc12
inhibition [1]: Active

Compound: CCOC(=O)c1[nH]c2cc(Cl)ccc2c1C(=O)C[C@@H](C)CCCC(C)C
Activity [3]: Active

Compound: CCOC(=O)c1[nH]c2cc(Cl)ccc2c1/C=C/C(=O)NCc1ccccc1OC
Stability [4]: Stable
Activity [5]: Dose-dependent effect
inhibition [6]: Dose-dependent effect
inhibition [7]: 50%
inhibition [8]: Active
inhibition [1]: Active
Activity [3]: 20%
inhibition [9]: Active

Compound: CCCNC(=O)c1[nH]c2cc(Cl)ccc2c1CN(C)C
pIC50 [2]: < 4.70

Compound: CC(c1cc2ccccc2s1)N(O)C(N)=O (centres undefined)
inhibition [1]: Active
Activity [3]: Active

Next, values leading:

pIC50 [2]: < 4.70
Compound: CCCNC(=O)c1[nH]c2cc(Cl)ccc2c1/C=C/C(=O)NCc1ccccc1OC

pIC50 [2]: < 4.70
Compound: O=C(NC1CC1)c1cc2ccc(Cl)cc2[nH]1

pIC50 [2]: < 4.70
Compound: CCCNC(=O)c1c(C(=O)OCC)[nH]c2cc(Cl)ccc12

pIC50 [2]: < 4.70
Compound: CCCNC(=O)c1[nH]c2cc(Cl)ccc2c1C(=O)C[C@H](C)CCCC(C)C

pIC50 [2]: < 4.70
Compound: CCOC(=O)c1[nH]c2cc(Cl)ccc2c1/C=C/C(=O)NCCc1ccccc1

pIC50 [2]: < 4.70
Compound: CCCNC(=O)c1[nH]c2cc(Cl)ccc2c1C(=O)C[C@@H](C)CCCC(C)C
